Screens (PubChem)
PvdQ acylase: blocks Pseudomonas aeruginosa PvdQ acylase activity; purified PvdQ acylase, fluorescence plate reader; inhibition, % at 10 µM; 340,000 tested, 0.063% active; AID 488965; in the data active = inhibition above about 30%, passing the limit was not always enough
CAL PDZ FP-1: blocks peptide binding to the human CAL PDZ domain; inhibition, % at 24.9 µM; 300,000 tested, 0.92% active; Q9HD26; purified CAL PDZ, TMR-peptide fluorescence polarization, 1 h;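 active = mean inhibition of at least 30% with at least half of replicates also reaching 30%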
miR122 inh: blocks miR-122 activity in Huh7 sensor cells. Huh7 miR-122 Renilla luciferase sensor, 48 h; neutral wells = 0, positive control = 100. activation (reporter increase), % at 12.5 µM. 340,000 tested, 0.3% active;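 active = mean replicate activation score at least 90 and every replicate individually at or above 90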;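 note: higher luciferase means less miR-122 activity so hits act as miR-122 inhibitors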
CAL PDZ FP-2: inhibitors of human CAL PDZ peptide binding; 330,000 tested, 0.02% active; inhibition, % at 20 µM; AID 504414; purified CAL PDZ, TMR-peptide fluorescence polarization, 1 h; Q9HD26;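 active = highest replicate inhibition of at least 40%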
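Material: tagged CAL PDZ domain; buffer or medium: 25 mM sodium phosphate pH 7.4, 150 mM NaCl, TCEP, IgG, Thesit; compound dosing: single point, 20 µM; schedule: 1 h incubation at room temperature before polarization reading; measured by: FP readout, S and P plane fluorescence; read-out basis: percent inhibition from loss of millipolarization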
Hits are given with their value; n = inactive; x = no result given; ! = not confirmed by another sample. Most compounds without a hit are left out; they make up all but 0.95% or so of the library.

SMILES	PvdQ acylase	CAL PDZ FP-1	miR122 inh	CAL PDZ FP-2
C[C@@H]1CCCCO[C@@H](CN(C)C(=O)C2CCCCC2)[C@H](C)CN([C@@H](C)CO)C(=O)c2cc(NC(=O)CCC(F)(F)F)ccc2O1	x	x	n	x
COc1cc(NC(=O)c2ccc3c(SCC(=O)O)c4c(nc3c2)CCC4)cc(OC)c1OC	n	n	n	n
CC(=O)OCC(=O)C1(O)CCC2C3CCC4=CC(=O)C=CC4(C)C3C(=O)CC21C (stereo not given)	n	n	n	n
O=C(NCCC1=CCCCC1)C1CCC(=O)N(Cc2cccc(C(F)(F)F)c2)C1 (stereo not given)	n	36	n	n
COc1cc(CN(C)C(=O)C(=O)c2c[nH]c3ccccc23)ccc1O	n	n	146.1	n
O=C(NCc1cccs1)c1ccncc1	n	74	n	n
CCC(=O)Nc1nc2ccccc2n1Cc1ccc(C)cc1	n	n	n	n
CCOc1cc(C)c(S(=O)(=O)Nc2ccc(Cl)cn2)cc1C	n	n	124.0	n
O=C(Cn1nc(-c2ccccc2)c2ccccc2c1=O)Nc1ccc(O)cc1	n	n	n	n
Cc1nn2c(-c3ccccc3)nnc2c2ccccc12	n	n	n	x
Cc1ccccc1N1CC(O)(c2cccs2)[N+]2=C1CCCC2 (stereo not given)	n	87	x	n
CCCn1c(NC(=O)c2cccc(C)c2C)nc2ccccc21	n	n	118.2	n
CCCC(=O)Nc1ccc(NC(=O)c2ccccc2Cl)nc1	n	41	n	x
O=C(CSc1nnc(CNC(=O)c2cccs2)o1)Nc1ccccc1	n	n	x	n
CNC(=O)c1c(C)nc(SCC(=O)NCc2ccc(OC)cc2)c(C#N)c1-c1ccco1	n	55	n	n
COc1ccc(-c2nn(-c3ccccc3)cc2/C=C/C(=O)N2CCOCC2)cc1OC	n	52.6	n	n
CN1CC(c2ccccc2Cl)C2(COc3ccccc3C2=O)C12C(=O)Nc1ccccc12 (stereo not given)	n	n	117	n
COc1cc(S(=O)(=O)NCc2ccncc2)c(OC)cc1Br	n	n	x	n
CC(=O)NC(Cc1ccccc1)C(C)=O (stereo not given)	n	100	n	n
C[C@H]1CN([C@@H](C)CO)C(=O)c2cc(N(C)C)ccc2O[C@@H]1CN(C)C(=O)Nc1ccc(C(F)(F)F)cc1	x	x	n	x
OCCC1CN(Cc2ccc3cc(Cl)ccc3n2)CCN1Cc1ccsc1 (stereo not given)	n	72	n	n
CC(C)(C)OC(=O)N1CCC(C(=O)N2CCOCC2)CC1	n	n	n	x
COc1ccc(CNCCS(=O)(=O)NCc2ccc(OC)cc2)cc1	n	n	n	n
O=C(O)CSc1nc2c(c(C(F)(F)F)n1)CCc1ccccc1-2	n	n	x	n
Cc1ccc(/C=N\NC(=O)c2ccc(Cn3cc(Br)c([N+](=O)[O-])n3)o2)o1	n	n	x	n
SMILES	PvdQ acylase	CAL PDZ FP-1	miR122 inh	CAL PDZ FP-2
S=C(NCc1ccccc1)NNc1ccccc1	n	58	x	n
O=C(O)CSc1nc2c(c(C(F)(F)F)n1)CCCC2	n	78.0!	n	n
O=S(=O)(O)c1ccc(N=NNc2ccc(Br)cc2)cc1	n	52	n	n
C[C@@H]1CN([C@@H](C)CO)S(=O)(=O)c2ccc(Br)cc2O[C@H]1CN(C)Cc1cncnc1	x	x	n	x
CN1CC(c2ccccc2)C2(SC(=S)N(Cc3ccco3)C2=O)C12C(=O)Nc1ccccc12 (stereo not given)	n	n	n	x
COC(=O)c1ccc(NC(=O)CC(=O)Nc2ccc(C(=O)OC)cc2)cc1	n	n	n	n
COc1ccc(NS(=O)(=O)c2cc3c(cc2C)N(C)CCO3)cc1	n	n	95.3	n
CCN(CC)c1ccc(NC(=O)C2CC(=O)N(Cc3ccccc3)C2)cc1 (stereo not given)	n	101	x	n
COc1ccc(S(=O)(=O)N2N=C(C)Oc3ccccc3C2=O)cc1	n	n	123	n
Cc1ccccc1N(CC(=O)NCCc1ccccc1)C(=O)CCC(=O)Nc1ccccn1	n	n	x	n
COc1cc(SC)ccc1C(=O)N1CCN(Cc2ccc3c(c2)OCO3)CC1	n	45.5	n	n
O=Cc1cc(N=Nc2ccc(S(=O)(=O)O)cc2)ccc1O	n	n	x	n
Cc1ccc(NC(=O)c2noc3c2CCCCC3)cc1	n	n	n	n
Cc1noc(C)c1NC(=O)Nc1cccc2c1O[C@@H](CN(C)Cc1ccc(Cl)c(Cl)c1)[C@H](C)CN([C@H](C)CO)C2=O	x	x	n	x
O=S(=O)(Nc1ccc2cn[nH]c2c1)c1cc(Br)ccc1Br	n	n	179.8	n
CCOc1cc(C)c(Cl)cc1S(=O)(=O)NCc1ccco1	n	x	116	n
Cc1c(NC2=CC(=O)CC(C)(C)C2)c(=O)n(-c2ccccc2)n1C	n	31	n	n
